Active and inactive are the calls of the source. The rule behind the calls is not given here. Some results are limits rather than exact numbers.

In one data set the test system is SH-SY5Y. In words: Antineurotoxicity in human SH-SY5Y cells assessed as inhibition human THP1 cell supernatant-induced cytotoxicity compound pretreated 24 to 48 hrs to THP1 cells measured after 72 hrs of supernatant addition. The format is functional, cell-based. The procedure, abridged:
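THP-1 cells in DMEM-F12 with 5% FBS, pretreated 15 min with compound or DMSO, then stimulated with LPS 0.5 µg/mL plus IFN-γ 150 U/mL for 24 or 48 h. Cell-free supernatant transferred to SH-SY5Y cells plated 24 h earlier. After 72 h, viability by LDH release and MTT. IC50 from curves of at least three independent experiments.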

The nature of data set [1]: Acute toxicity in po dosed Swiss albino mouse after 24 hrs. Format: organism-based. The note with it: in vivo, read-out: ALD50. The method, boiled down:
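Four groups of five Swiss albino mice (20–30 g), fasted 24 h beforehand, given compounds orally at graded doses of 0–300 mg/kg. Mortality recorded at each dose level after 24 h to estimate the acute lethal dose (ALD50).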

In data set [2] the test system is THP-1. In words: Inhibition of MCP1 release in human THP1 cells after 24 hrs by ELISA. Format: functional, cell-based. The method, boiled down: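 THP-1 cells pretreated 15 min with compound, then stimulated with LPS 0.5 µg/mL plus IFN-γ 150 U/mL. After 24 h, MCP-1 (ng/mL) measured in cell-free medium by ELISA.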
On the technique in general: ELISA stands for enzyme-linked immunosorbent assay.

Data set [3] deals with THP-1. The data set can be described thus: Cytotoxicity against LPS and IFN-gamma-stimulated human THP1 cells after 24 hrs. The format is functional, cell-based. The note with it: THP-1, 24 h. The method, boiled down:
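THP-1 cells, 24-well, in DMEM-F12 with 5% FBS. Compound or DMSO added 15 min before LPS 0.5 µg/mL plus IFN-γ 150 U/mL. After 24 h, LDH release (fraction of Triton-lysed value, OD 490) and MTT were read. EC50 taken from curves of at least three independent experiments; the lower of the two assay values was reported.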

Data set [4] deals with Rattus norvegicus. The data set can be described thus: Antiinflammatory activity in po dosed Wistar albino rat acute inflammatory model assessed as inhibition of formalin-induced paw edema administered 1 hr before formalin challenge measured after 3 hrs by plethysmometer. The format is functional. The procedure, abridged: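 Rats dosed orally at 5, 10, 20, 40 and 50 mg/kg body weight. Edema volume inhibition measured 3 h after subplantar formalin (2%, 0.1 mL), and ED50 determined from these doses.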

Data set [5] relates to Rattus norvegicus. In words: Antiinflammatory activity in Wistar albino rat sub-acute inflammatory model assessed as inhibition of formalin-induced paw edema at 20 mg/kg, po administered daily for 7 days by plethysmometer relative to control. Format: functional. Conditions: 168 h. The method, boiled down: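 Rats dosed orally at 20 mg/kg daily for 7 consecutive days. 0.1 mL 2% formalin given subplantar in left hind paw under light ether 1 h after the first oral dose, with a second injection on day 3. Paw edema weight (g) measured on day 8. % inhibition = (control − treated)/control ×100. Groups of five.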

The test system of data set [6] is Rattus norvegicus. The data set can be described thus: Antiinflammatory activity in Wistar albino rat sub-acute inflammatory model assessed as inhibition of turpentine oil-induced granuloma pouch exudate volume at 20 mg/kg, po 1 hr before turpentine oil challenge for 7 days assessed measured on day 8. The format is functional. The method, boiled down:
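Male rats 120–150 g, five per group. Subcutaneous dorsal pouch made under ether with 2 mL air, then 0.5 mL turpentine oil injected. Compound 20 mg/kg po 1 h before turpentine, then daily for seven days. On day 8 exudate drawn by syringe under anesthesia and volume measured. % inhibition = (Vcontrol − Vtreated)/Vcontrol ×100.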

Data set [7] deals with Rattus norvegicus. In words: Antiinflammatory activity in Wistar albino rat acute inflammatory model assessed as inhibition of formalin-induced paw edema at 20 mg/kg, po administered 1 hr before formalin challenge measured after 2 hrs by plethysmometer relative to control. Further details: scale not given: the % may be the effect or the level left. Format: functional. The procedure, abridged:
(§1)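 Male Wistar rats, 180–200 g, groups of five. Test compound 20 mg/kg po; 1 h later 0.1 mL 2% formalin injected subplantar into left hind paw under light ether anesthesia. Paw volume by water plethysmometer at 0 and 1, 2, 3, 4 h after formalin. % inhibition = (Vt−V0)control minus (Vt−V0)treated, divided by (Vt−V0)control ×100. Mean ± SEM, ANOVA with Student–Newman–Keuls.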

In data set [8] the test system is Rattus norvegicus. In words: Antiinflammatory activity in Wistar albino rat acute inflammatory model assessed as inhibition of formalin-induced paw edema at 20 mg/kg, po administered 1 hr before formalin challenge measured after 4 hrs by plethysmometer relative to control. Details: scale not given: the % may be the effect or the level left. Format: functional. The method, boiled down: as §1

Data set [9] relates to Rattus norvegicus. In words: Antiinflammatory activity in Wistar albino rat acute inflammatory model assessed as inhibition of formalin-induced paw edema at 20 mg/kg, po administered 1 hr before formalin challenge measured after 1 hr by plethysmometer relative to control. Format: functional. Details: scale not given: the % may be the effect or the level left. The procedure, abridged:
as §1

A further data set concerns HL-60. The data set can be described thus: Inhibition of phagocyte respiratory burst in human HL60 cells after 6 to 7 days by luminol-induced chemiluminescence. Format: functional, cell-based. The method, boiled down: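 HL-60 cells differentiated 6–7 days in DMEM-F12 with 10% FBS and 1.3% DMSO, washed into serum-free, phenol red-free medium, then held 30 min at 37 °C before compound or DMSO was added. Luminol injected, 7.5 min baseline recorded, then FMLP injected (final 1 µM; luminol 5 mM; DMSO 0.5%). Chemiluminescence recorded 30 min at 37 °C; read-out was area under the curve.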

Data set [10] concerns Rattus norvegicus. In words: Antiinflammatory activity in Wistar albino rat acute inflammatory model assessed as inhibition of formalin-induced paw edema at 20 mg/kg, po administered 1 hr before formalin challenge measured after 3 hrs by plethysmometer relative to control. Details: scale not given: the % may be the effect or the level left. The format is functional. The method, boiled down: as §1

The subject of data set [11] is Rattus norvegicus. In words: Gastrointestinal toxicity in Wistar albino rat assessed as ulceration at 100 mg/kg/day, po administered twice daily for 3 days. Conditions: in vivo, 72 h. The format is organism-based. Details: route oral. The procedure, abridged: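 Male rats 180–200 g, groups of five, fasted 12 h with water available. Compounds given orally as two equal doses at 0 and 12 h, 100 mg/kg per day, for three successive days; vehicle control 1% gum acacia. Rats killed 6 h after last dose. Stomach opened along greater curvature, washed with cold saline and inspected under 3× lens for hyperemia, hemorrhage, erosions or ulcers.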

A word on the IC50: it is the concentration needed to halve the response being measured. As a reminder, the EC50 is the midpoint of the concentration-response curve. Turning to `O=C1S/C(=C\c2cn(-c3ccccc3)nc2-c2ccc(Cl)cc2)C(=O)N1Cc1cccc(Br)c1`, the IC50 with SH-SY5Y was determined as 8 µM. Besides, the LD50 at 24 h in data set [1] is above 300 mg/kg. Moreover, the inhibition entry in the data set on THP-1 [2] is “inactive”. This compound also yielded an EC50 in the data set on THP-1 [3] of 5 µM.
As to `C=CCN1C(=O)S/C(=C\c2cn(-c3ccccc3)nc2-c2ccccc2)C1=O`, the IC50 in the data set with SH-SY5Y is 50 µM. Also, the LD50 at 24 h in [1] is above 300 mg/kg. Further, the inhibition entry in the data set on THP-1 [2] was “inactive”. The compound further yielded an EC50 in the data set with THP-1 [3] above 100 µM.
Taken in the same sequence, the figures for `O=C1S/C(=C\c2cn(-c3ccccc3)nc2-c2ccc(Cl)cc2)C(=O)N1Cc1ccccc1` were 8 µM, above 300 mg/kg, “inactive” and 1 µM.
Take `O=C1S/C(=C\c2cn(-c3ccccc3)nc2-c2ccccc2)C(=O)N1Cc1ccccc1`: the LD50 at 24 h in data set [1] was above 300 mg/kg. The inhibition result in the data set on THP-1 [2] is “inactive”. Further, the EC50 with THP-1 [3] was above 100 µM.
For orientation: ED50 means the dose at which the effect has come halfway, by size or by number of responders. What is called inhibition in vivo is the share of the control response that was lost under treatment. In the case of `O=C1NC(=O)/C(=C/c2cn(-c3ccccc3)nc2-c2ccccc2)S1`, the ED50 in the data set with Rattus norvegicus [4] amounted to 21.3 mg/kg. For the same compound, the LD50 at 24 h in data set [1] was above 300 mg/kg. Besides, in the data set on THP-1 [2], the inhibition entry was “inactive”. Also, the inhibition in vivo at 20 mg/kg in the data set with Rattus norvegicus [5] and in the data set with Rattus norvegicus [6] was 53% in each case. In the data set with THP-1 [3], this compound came in with an EC50 of 50 µM. The Activity with Rattus norvegicus [7] is 38%; with Rattus norvegicus [8] it was 43%; in the data set on Rattus norvegicus [9] it was 35%; in the data set with Rattus norvegicus [10] it was 43%. In the data set with HL-60, this compound returned an IC50 of 8 µM.
As for `O=C1S/C(=C\c2cn(-c3ccccc3)nc2-c2ccccc2)C(=O)N1Cc1cccc(Br)c1`, the LD50 at 24 h in data set [1] was above 300 mg/kg. Also, the inhibition result in the data set on THP-1 [2] is “inactive”. The compound also yielded an EC50 in the data set on THP-1 [3] above 100 µM.
As for `O=C1S/C(=C\c2cn(-c3ccccc3)nc2-c2ccccc2)C(=O)N1Cc1ccc(Cl)cc1`, in the data set with SH-SY5Y, the IC50 amounted to 80 µM. Also, in [1], the LD50 at 24 h was above 300 mg/kg. Besides, the inhibition entry with THP-1 [2] is “inactive”. The EC50 in the data set with THP-1 [3] is 50 µM.
With `CCCN1C(=O)S/C(=C\c2cn(-c3ccccc3)nc2-c2ccc(Cl)cc2)C1=O`, in data set [1], the LD50 at 24 h is above 300 mg/kg. For the same compound, the inhibition entry with THP-1 [2] is “inactive”. In addition, the EC50 with THP-1 [3] was above 100 µM.
For the compound `COc1ccc2c(c1)c(CC(=O)O)c(C)n2C(=O)c1ccc(Cl)cc1` [INDOMETHACIN], the Activity in the data set on Rattus norvegicus [11] came out at 100%.
`O=C1S/C(=C\c2cn(-c3ccccc3)nc2-c2ccc(Cl)cc2)C(=O)N1Cc1ccc(Cl)cc1`: the LD50 at 24 h in [1] is above 300 mg/kg. Also, the inhibition entry in the data set with THP-1 [2] was “inactive”. Besides, the EC50 with THP-1 [3] amounted to 4 µM.
Take `O=C1NC(=O)/C(=C/c2cn(-c3ccccc3)nc2-c2ccc(Cl)cc2)S1`: the ED50 in the data set on Rattus norvegicus [4] was 13 mg/kg. The LD50 at 24 h in data set [1] is above 300 mg/kg. For the same compound, the inhibition result in the data set on THP-1 [2] is “inactive”. Also, the inhibition in vivo at 20 mg/kg in the data set on Rattus norvegicus [5] turned out to be 42%; in the data set with Rattus norvegicus [6], 44%. The compound also showed an EC50 with THP-1 [3] above 100 µM. The Activity is 50% with Rattus norvegicus [7], 74% in the data set with Rattus norvegicus [8], 41% with Rattus norvegicus [9] and 74% in the data set on Rattus norvegicus [10]. Half-maximal inhibition in the data set on HL-60 (IC50) was put at 0.8 µM.
Consider `Cc1ccc(-c2cc(C(F)(F)F)nn2-c2ccc(S(N)(=O)=O)cc2)cc1` [CELECOXIB], for which the ED50 in the data set with Rattus norvegicus [4] was 14.3 mg/kg. Moreover, the IC50 in the data set on SH-SY5Y is 5 µM. For the same compound, the Activity with Rattus norvegicus [11] turned out to be 0%; in the data set with Rattus norvegicus [7] it was 50%; with Rattus norvegicus [8], 68%; in the data set with Rattus norvegicus [9], 41%; in the data set on Rattus norvegicus [10], 60%. Further, the inhibition result with THP-1 [2] is “inactive”. Moreover, the inhibition in vivo at 20 mg/kg turned out to be 50% in the data set on Rattus norvegicus [5] and 54% in the data set on Rattus norvegicus [6]. The EC50 in the data set on THP-1 [3] was 50 µM.
For the compound `CCCN1C(=O)S/C(=C\c2cn(-c3ccccc3)nc2-c2ccccc2)C1=O`, in [1], the LD50 at 24 h was above 300 mg/kg. Moreover, the inhibition entry with THP-1 [2] was “inactive”. The EC50 with THP-1 [3] was above 100 µM.

For the origin of these results see ChEMBL document CHEMBL1157559, “Synthesis and biological evaluation of novel pyrazolyl-2,4-thiazolidinediones as anti-inflammatory and neuroprotective agents” (Bioorg Med Chem, 2010).
